Test results as given in ChEMBL document CHEMBL1134348, “Novel glucocorticoid antedrugs possessing a 17beta-(gamma-lactone) ring” (J Med Chem, 2001).

Experiments:
[1] = (§1) % stability in human plasma after 10 minutes.; assay type: ADME, organism-based; conditions: plasma, read-out: Stability
Procedure, shortened: (§2)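 Pooled heparinized plasma from 4 volunteers was incubated at 37 °C with test compound at a final concentration of 30 ug/mL, with DMSO-only controls. The reaction was stopped with 2 M citric acid at 10 and 60 min, with a zero-time sample. Supernatants were analysed by reversed-phase HPLC at 240 nm against an internal standard, in duplicate, and reported as % compound remaining.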

[2] = (§3) % stability in human plasma after 60 minutes.; assay type: ADME, organism-based; conditions: plasma, read-out: Stability; procedure, shortened: as §2
[3] = % stability in krebs buffer after 60 minutes.; assay type: physicochemical; conditions: for remaining at 1 h: Krebs buffer, read-out: Stability; for Stability: buffer, 1 h
Procedure, shortened: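 Test compound, at a final concentration of 30 ug/mL, was spiked into Krebs buffer at 37 °C for 60 min, then quenched with 2 M citric acid. Supernatant was analysed by reversed-phase HPLC with UV detection at 240 nm and an internal standard, in duplicate. The read-out was % compound remaining.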

Glucocorticoid receptor = molecular target: T1, Glucocorticoid receptor (Homo sapiens, UniProt P04150); assay: Affinity for human glucocorticoid receptor
T1 sequence (P04150 whole entry): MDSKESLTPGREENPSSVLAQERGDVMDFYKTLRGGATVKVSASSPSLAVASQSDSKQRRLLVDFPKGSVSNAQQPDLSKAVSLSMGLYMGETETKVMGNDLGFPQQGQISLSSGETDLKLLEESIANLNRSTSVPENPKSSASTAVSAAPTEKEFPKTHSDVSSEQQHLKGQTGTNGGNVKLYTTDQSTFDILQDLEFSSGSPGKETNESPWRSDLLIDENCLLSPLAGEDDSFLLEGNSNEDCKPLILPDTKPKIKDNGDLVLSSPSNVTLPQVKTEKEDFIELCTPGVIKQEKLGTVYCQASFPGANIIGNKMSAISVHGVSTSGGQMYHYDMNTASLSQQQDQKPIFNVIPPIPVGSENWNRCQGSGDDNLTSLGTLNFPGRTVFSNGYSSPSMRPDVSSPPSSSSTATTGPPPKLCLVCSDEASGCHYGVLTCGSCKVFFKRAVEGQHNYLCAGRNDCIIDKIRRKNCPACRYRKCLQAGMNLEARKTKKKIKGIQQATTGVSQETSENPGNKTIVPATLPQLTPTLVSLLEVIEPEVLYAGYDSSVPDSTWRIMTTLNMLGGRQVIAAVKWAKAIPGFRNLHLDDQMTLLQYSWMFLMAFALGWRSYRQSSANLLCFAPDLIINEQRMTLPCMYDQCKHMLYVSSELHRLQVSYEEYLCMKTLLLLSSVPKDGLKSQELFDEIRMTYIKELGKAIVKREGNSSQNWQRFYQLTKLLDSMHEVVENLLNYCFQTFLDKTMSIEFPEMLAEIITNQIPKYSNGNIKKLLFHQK

Homo sapiens [4] = organism: Homo sapiens; assay: as §1; assay type: ADME, organism-based; conditions: 10 min; procedure, shortened: as §2
Homo sapiens [5] = organism: Homo sapiens; assay: as §3; assay type: ADME, organism-based; conditions: 1 h; procedure, shortened: as §2

SMILES	remaining at 10 min [1]	remaining at 1 h [2]	remaining at 1 h [3]	Stability (Homo sapiens [4])	Stability (Homo sapiens [5])	other results
CC1(C)O[C@@H]2CC3C4C[C@H](F)C5=CC(=O)CC[C@]5(C)[C@@]4(F)[C@@H](O)C[C@]3(C)[C@]2(SC2CCOC2=O)O1 (stereo partly specified)	20%	0%	89%	–	–	–
CCC[C@@H]1O[C@@H]2CC3C4C[C@H](F)C5=CC(=O)CC[C@]5(C)[C@@]4(F)[C@@H](O)C[C@]3(C)[C@]2(SC(CCO)C(=O)O)O1 (stereo partly specified)	–	–	–	–	–	IC50 (Glucocorticoid receptor): 400 nM
CCC[C@@H]1O[C@@H]2CC3C4C[C@H](F)C5=CC(=O)CC[C@]5(C)[C@@]4(F)[C@@H](O)C[C@]3(C)[C@]2(SC2COC(=O)C2)O1 (single isomer, unassigned; isomer A)	–	–	–	28%	19%	Stability [3]: 99%
CC1(C)O[C@@H]2CC3C4C[C@H](F)C5=CC(=O)C=C[C@]5(C)[C@@]4(F)[C@@H](O)C[C@]3(C)[C@]2(CC2CCOC2=O)O1 (single isomer, unassigned; isomer B)	100%	99%	100%	–	–	–
CC1=C(SC2CCOC2=O)[C@@]2(C)C[C@H](O)[C@@]3(F)C(CCC4=CC(=O)C=C[C@@]43C)C2C1 (single isomer, unassigned; isomer A)	–	–	–	53%	13%	Stability [3]: 97%
CCC[C@@H]1O[C@@H]2CC3C4C[C@H](F)C5=CC(=O)C=C[C@]5(C)[C@@]4(F)[C@@H](O)C[C@]3(C)[C@]2(S[C@@H]2CCOC2=O)O1 (stereo partly specified)	19%	7%	100%	–	–	–
CC1(C)O[C@@H]2CC3C4C[C@H](F)C5=CC(=O)C=C[C@]5(C)[C@@]4(F)[C@@H](O)C[C@]3(C)[C@]2(CC2CCOC2=O)O1 (single isomer, unassigned; isomer A)	–	–	–	–	100%	–
CC1=C(SC2CCOC2=O)[C@@]2(C)C[C@H](O)[C@@]3(F)C(CCC4=CC(=O)C=C[C@@]43C)C2C1 (single isomer, unassigned; isomer B)	–	8%	98%	17%	–	–
CC1(C)O[C@@H]2CC3C4C[C@H](F)C5=CC(=O)C=C[C@]5(C)[C@@]4(F)[C@@H](O)C[C@]3(C)[C@]2(SC(CCO)C(=O)O)O1 (stereo partly specified)	–	–	–	–	–	IC50 (Glucocorticoid receptor): 289 nM
